Series [1] addresses T1, Protein deacetylase HDAC6 (Mus musculus) (UniProt Q9Z2V5).
T1 sequence (whole entry): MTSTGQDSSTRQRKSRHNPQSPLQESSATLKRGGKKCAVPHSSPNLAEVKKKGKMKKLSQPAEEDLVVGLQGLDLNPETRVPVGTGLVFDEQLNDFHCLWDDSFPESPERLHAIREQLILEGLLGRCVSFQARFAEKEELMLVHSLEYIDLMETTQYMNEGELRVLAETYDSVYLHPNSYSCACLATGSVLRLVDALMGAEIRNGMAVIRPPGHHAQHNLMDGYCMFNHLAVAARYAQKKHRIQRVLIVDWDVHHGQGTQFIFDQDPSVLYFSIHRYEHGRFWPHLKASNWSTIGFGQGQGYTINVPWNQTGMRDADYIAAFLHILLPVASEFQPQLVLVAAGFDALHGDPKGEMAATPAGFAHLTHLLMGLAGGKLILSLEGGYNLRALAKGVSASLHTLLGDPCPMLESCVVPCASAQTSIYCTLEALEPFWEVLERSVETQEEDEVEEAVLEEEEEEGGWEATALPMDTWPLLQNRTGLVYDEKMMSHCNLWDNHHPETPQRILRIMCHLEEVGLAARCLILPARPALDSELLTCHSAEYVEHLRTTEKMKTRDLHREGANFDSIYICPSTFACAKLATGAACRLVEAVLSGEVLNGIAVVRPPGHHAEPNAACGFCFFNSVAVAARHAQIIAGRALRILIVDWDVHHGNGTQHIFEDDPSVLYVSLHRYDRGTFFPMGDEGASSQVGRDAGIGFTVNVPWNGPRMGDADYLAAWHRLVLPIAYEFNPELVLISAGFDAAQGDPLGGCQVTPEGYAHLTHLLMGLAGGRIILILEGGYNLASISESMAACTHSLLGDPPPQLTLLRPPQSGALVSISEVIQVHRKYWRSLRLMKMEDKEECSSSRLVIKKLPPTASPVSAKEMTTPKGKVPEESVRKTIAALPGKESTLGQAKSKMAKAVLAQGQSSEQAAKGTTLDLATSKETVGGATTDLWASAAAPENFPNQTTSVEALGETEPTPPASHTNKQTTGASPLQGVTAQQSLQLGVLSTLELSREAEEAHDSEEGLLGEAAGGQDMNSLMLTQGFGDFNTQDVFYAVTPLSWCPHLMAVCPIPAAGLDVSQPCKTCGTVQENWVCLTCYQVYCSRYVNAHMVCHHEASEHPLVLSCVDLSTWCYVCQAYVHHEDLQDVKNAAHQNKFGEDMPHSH
In words: Inhibition of HDAC6 in mouse SM1 cells assessed as effect on acetylated histone H3 level at 5 uM after 24 hrs by Western blot analysis. It counts as cell-based. For orientation: A western blot detects proteins with antibodies after separation by electrophoresis.

Series [2] can be described thus: Effect on cell viability in mouse SM1 cells up to 10 uM by ApoTox-Glo triplex assay. The class given is cell-based. A digest of the protocol:
(§1)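 SM1 cells treated with HDAC inhibitors, with pan-HDACi and assay controls on every plate. ApoTox-Glo triplex readout: viability fluorescence 400Ex/505Em, cytotoxicity fluorescence 485Ex/520Em, then caspase 3/7 reagent read by luminescence for apoptosis.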

The test system of series [3] is Mus musculus. In words: Antitumor immunity against mouse SM1 cells implanted in flank of immunocompetent C57BL/6 mouse assessed as increase in infiltration of NKT cells at 25 mg/kg, ip administered 1 week post-implantation by flow cytometry. The class given is functional, organism-based. For orientation: A flow cytometer gives signals particle by particle.
Series [4] can be described thus: Cytotoxicity against mouse SM1 cells at 0.1 to 25 uM by ApoTox-Glo triplex assay. It counts as cell-based. An outline of the steps: as §1
The nature of series [5]: Mutagenicity in Salmonella typhimurium TA1537 assessed as induction of >= 3 fold increase in revertant colonies at 1.5 to 1000 ug/well in presence of S9 fraction by Ames test. The conditions noted are these: salmonella enterica subsp. enterica serovar typhimurium. It counts as toxicity, subcellular. An outline of the steps:
(§2)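 Ames test with S. typhimurium TA98 and TA1537, with and without S9 mix. A positive call required a ≥ 2-fold (TA98) or ≥ 3-fold (TA1537) rise in mean revertant colonies over the concurrent negative/solvent control.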
Background: The Ames test detects mutagens through reverse mutation in bacteria.

Another series relates to PC-3. In words: Induction of cell death in human PC3 cells at 0.1 to 25 uM. The class given is cell-based. The conditions noted are these: pc-3, 25 µM.
The next series deals with 5637. In words: Induction of cell death in human 5637 cells at 0.1 to 25 uM. It counts as cell-based. The conditions noted are these: human, 5637, 25 µM.
Series [6] has as its system Mus musculus. In words: Antitumor immunity against mouse SM1 cells implanted in flank of immunocompetent C57BL/6 mouse assessed as infiltration of intratumoral CD4+ cells at 25 mg/kg, ip administered 1 week post-implantation by flow cytometry. The class given is functional, organism-based.
Series [7] can be described thus: Mutagenicity in Salmonella typhimurium TA98 assessed as induction of >= 2 fold increase in revertant colonies at 1.5 to 1000 ug/well in absence of S9 fraction by Ames test. It counts as toxicity. The note with it: salmonella enterica subsp. enterica serovar typhimurium. An outline of the steps:
as §2

The target of series [8] is T1, Protein deacetylase HDAC6 (Mus musculus). In words: Inhibition of HDAC6 in mouse SM1 cells assessed as reduction in IL-6 stimulated STAT3 phosphorylation at Y705 residue at 5 uM pretreated for 1 hr followed by IL-6 stimulation for overnight by western blot analysis. The class given is cell-based. A digest of the protocol: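 SM1 cells pretreated with 5 µM compound, then IL-6 overnight. Lysed in RIPA buffer with protease and phosphatase inhibitors, sonicated, protein quantified by BCA. Immunoblot for PD-L1 and STAT3 Y705 phosphorylation.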

The nature of series [9]: Induction of apoptosis in mouse SM1 cells at 0.1 to 25 uM by caspase3/7 reagent based luminescence assay. The class given is cell-based. A digest of the protocol:
as §1

Series [10] can be described thus: Half life in mouse hepatocytes. It counts as ADME, cell-based, Hepatocyte. An outline of the steps: (§3)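 Half-life in minutes measured in mouse and human hepatocytes.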
Series [11] in a line: Half life in human hepatocytes. The class given is ADME, cell-based, Hepatocyte. An outline of the steps: as §3

The text below walks through data of ChEMBL document CHEMBL4354804, “Discovery of a New Isoxazole-3-hydroxamate-Based Histone Deacetylase 6 Inhibitor SS-208 with Antitumor Activity in Syngeneic Melanoma Mouse Models” (J Med Chem, 2019).

Calls of active or inactive are those of the source. The calls are words filed in the database; no cut-off is given here.

The half-life is the time in which the quantity being followed falls by half. Higher therefore signals slow decline. As to `O=C(NCCc1cc(C(=O)NO)no1)c1ccc(Cl)c(Cl)c1`, the inhibition result in series [1] is “inactive”. Further, the Activity result (in [2]; in series [4]; in series [5]; in the series with PC-3; in the series on 5637; in series [7]) was “Non-Toxic” throughout. For the same compound, in [9], the Activity entry is listed as “Non-Toxic”. The result in the series on Mus musculus [3] was Active. Further, in the series with Mus musculus [6], the result was inactive. Also, in series [8], the inhibition entry is “Active”. Also, the half-life in [10] was 0.367 h; in series [11], 1.8 h.
